Consider 22 compounds from ChEMBL document CHEMBL2093137, “WHO-TDR NTD Screening”.

Structures are written as SMILES. In brackets after ≈: the same amount, converted by molar mass.

In data set [1] the test system is Trypanosoma cruzi. Description: WHO-TDR: Chagas disease. In kind it is functional, organism-based, Homo sapiens. The note with it: MRC5. Put shortly: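 Each IC50 reflects antiparasitic potency against intracellular amastigotes of Trypanosoma cruzi Tulahuen CL2 beta-galactosidase strain. These were cultured in MRC-5SV2 human lung fibroblasts and exposed to a 10,000-compound diverse Life Chemicals library screened according to published standard procedures with a reference drug as positive control.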

In data set [2] the test system is Trypanosoma brucei brucei. In words: WHO-TDR: Human African Trypanosomiasis (HAT). The class given is functional, organism-based. The note with it: Squib-427. Put shortly: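 Antiparasitic potency is reported as IC50. The screen covered 10,000 compounds from a diverse Life Chemicals library, filtered for drug-likeness and reactive groups, tested on whole bloodstream-form Trypanosoma brucei of the Squib 427 strain.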

Data set [3] deals with Leishmania infantum. In words: WHO-TDR: Leishmaniasis. In kind it is functional, organism-based, Mus musculus. The note with it: Macrophage. Put shortly:
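Antiparasitic potency, reported as IC50, was measured against intracellular Leishmania infantum amastigotes. The parasite strain was MHOM/MA(BE)/67, and murine peritoneal macrophages served as host cells for the screen of a 10,000-compound diverse library from Life Chemicals.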

Data set [4] relates to Onchocerca ochengi. Description: (§1) WHO-TDR: Onchocerciasis. The class given is functional. Also on record: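 at 12.5 µM on microfilariae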. Put shortly:
(§2)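 A diverse library of 10,000 compounds from Life Chemicals, filtered for drug-likeness and reactive groups, was screened against whole microfilariae of Onchocerca ochengi or Onchocerca lienalis. These animal pathogens served as stand-ins for the human parasite. Activity is given as percent inhibition and as IC50.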

Data set [5] in a line: WHO-TDR: Cytotoxicity. The class given is toxicity, cell-based. The note with it: human, MRC5 cells.
The test system of data set [6] is Onchocerca ochengi. The description is as §1. In kind it is functional. Also on record: concentration or dose not given beside the values. Put shortly:
as §2
This is another data set of the same source.

In data set [7] the test system is Plasmodium falciparum K1. Description: WHO-TDR: Malaria. The class given is functional, organism-based, Homo sapiens. The note with it: Erythrocyte. Put shortly:
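Antiplasmodial potency, expressed as IC50, was measured in a whole-organism assay on intra-erythrocytic Plasmodium falciparum K1 in human red blood cells. The screened library held 10,000 diverse compounds from Life Chemicals.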

Data set [8] has as its system Schistosoma mansoni. In words: WHO-TDR: Schistosomiasis. The class given is functional. Also on record: concentration or dose not given beside the values. Put shortly: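 A diverse library of 10,000 compounds from Life Chemicals, filtered for drug-likeness and reactive groups, was screened against whole larval and/or adult Schistosoma mansoni worms of the Puerto Rican strain. Previously published standard procedures were followed, with a reference drug as positive control. Activity is given as percent inhibition and as IC50.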

As for `COc1ccc(Cl)cc1S(=O)(=O)Nc1ccc2c(c1)CCC(=O)N2CCC(C)C`, the IC50 in data set [1] is > 13.1 µg/mL; in data set [2], 10.2 µg/mL (≈ 23.4 µM); in data set [3] it was > 13.1 µg/mL; in data set [5], > 13.1 µg/mL; in data set [7] it was > 13.1 µg/mL. In addition, the “% Inhibition” value in data set [4] came out at 100%; in data set [6] it was 0%; in data set [8], 0%.
On to `CC1(C)COc2ccc(NS(=O)(=O)c3cccc4ccccc34)cc2NC1=O`, for which the half-inhibitory concentration (IC50) in data set [1] was > 11.9 µg/mL; in data set [2] it was 6.16 µg/mL (≈ 15.5 µM); in data set [3], > 11.9 µg/mL; in data set [5], > 11.9 µg/mL; in data set [7], > 11.9 µg/mL. The “% Inhibition” value in data set [4] was 100%; in data set [6], 0%; in data set [8] it was 0%.
In the case of `Cc1cc(=O)[nH]c(-n2nc(C)cc2NC(=O)c2ccccc2C(F)(F)F)n1`, the 50% inhibitory concentration (IC50) was 0.409 µg/mL (≈ 1.08 µM) in data set [1]; > 11.3 µg/mL in data set [2]; > 11.3 µg/mL in data set [3]; 2.61 µg/mL (≈ 6.91 µM) in data set [5]; > 11.3 µg/mL in data set [7]. The “% Inhibition” value in data set [4], in data set [6] and in data set [8] was 0% each time.
Turning to `O=C(Nc1ccc(F)cc1)Nc1nc(C(=O)N2CCN(c3ccccc3F)CC2)cs1`, the IC50 in data set [1] is 4.32 µg/mL (≈ 9.74 µM); in data set [2] it was 0.459 µg/mL (≈ 1.03 µM); in data set [3], > 13.3 µg/mL; in data set [5], 5.3 µg/mL (≈ 11.9 µM); in data set [7], 4.63 µg/mL (≈ 10.4 µM). The “% Inhibition” value in data set [4], in data set [6] and in data set [8] was 0% each time.
As to `O=C(CC1CCCCN1S(=O)(=O)c1ccc(Cl)cc1)NCCC1=CCCCC1` (stereo unspecified), the half-maximal inhibitory concentration (IC50) in data set [1] is 0.517 µg/mL (≈ 1.22 µM); in data set [2], 4.23 µg/mL (≈ 9.95 µM); in data set [3] it was 6.6 µg/mL (≈ 15.5 µM); in data set [5] it was 12.7 µg/mL (≈ 30 µM); in data set [7], > 12.7 µg/mL. Besides, the “% Inhibition” value in data set [4], in data set [6] and in data set [8] was 0% in each case.
In the case of `CCCc1cc(=O)[nH]c(-n2nc(C)cc2NC(=O)C2CC(=O)N(c3ccc(C)c(C)c3)C2)n1` (stereo unspecified), the IC50 in data set [1] was 1.28 µg/mL (≈ 2.86 µM); in data set [2], 3.99 µg/mL (≈ 8.9 µM); in data set [3], 4.36 µg/mL (≈ 9.71 µM); in data set [5] it was 4.51 µg/mL (≈ 10 µM); in data set [7], > 13.5 µg/mL. Moreover, the “% Inhibition” value in data set [4] was determined as 50%; in data set [6], 0%; in data set [8], 0%.
Regarding `O=C(CSc1nc(CC(=O)N2CCN(c3ccccc3F)CC2)cs1)Nc1ccc(F)cc1`, the IC50 in data set [1], in data set [2], in data set [3], in data set [5] and in data set [7] was > 14.7 µg/mL each time. Moreover, the “% Inhibition” value in data set [4] stood at 100%; in data set [6], 0%; in data set [8] it was 0%.
Turning to `CN(C)C(CNS(=O)(=O)c1cc(Cl)ccc1Cl)c1ccsc1` (stereo unspecified), the IC50 in data set [1] was > 11.4 µg/mL; in data set [2], 3.82 µg/mL (≈ 10.1 µM); in data set [3], > 11.4 µg/mL; in data set [5], > 11.4 µg/mL; in data set [7] it was 7.08 µg/mL (≈ 18.7 µM). The “% Inhibition” value came out at 100% in data set [4], 0% in data set [6] and 0% in data set [8].
In the case of `CCCN1C(=O)C(C)(C)COc2cc(NS(=O)(=O)c3c(C)c(C)cc(C)c3C)ccc21`, the IC50 in data set [1] was 3.55 µg/mL (≈ 7.99 µM); in data set [2], 4.27 µg/mL (≈ 9.6 µM); in data set [3], > 13.3 µg/mL; in data set [5] it was > 13.3 µg/mL; in data set [7], > 13.3 µg/mL. Further, the entries for the “% Inhibition” value in data set [4], in data set [6] and in data set [8] were 100%, 0% and 0%, respectively.
As for `CN1CCN(C(CNC(=O)c2c(F)cccc2F)c2ccsc2)CC1` (stereo unspecified), the IC50 in data set [1] is 0.406 µg/mL (≈ 1.11 µM); in data set [2], > 11 µg/mL; in data set [3], > 11 µg/mL; in data set [5], > 11 µg/mL; in data set [7], > 11 µg/mL. The “% Inhibition” value in data set [4], in data set [6] and in data set [8] was 0% in each case.
With `CCN(CC)CCN(C(=O)Cc1ccc2c(c1)OCO2)c1nc2c(C)cc(C)cc2s1`, the IC50 is 4.58 µg/mL (≈ 10.4 µM) in data set [1]; 0.452 µg/mL (≈ 1.03 µM) in data set [2]; 7.4 µg/mL (≈ 16.8 µM) in data set [3]; 11.2 µg/mL (≈ 25.4 µM) in data set [5]; 4.32 µg/mL (≈ 9.83 µM) in data set [7]. The “% Inhibition” value in data set [4], in data set [6] and in data set [8] was 0% throughout.
`Cc1[nH]c2ccccc2c1S(=O)(=O)CCNC(=O)Nc1ccc(C(F)(F)F)cc1`: the IC50 in data set [1], in data set [2], in data set [3], in data set [5] and in data set [7] was > 12.8 µg/mL each time. For the same compound, the “% Inhibition” value is 100% in data set [4], 0% in data set [6] and 0% in data set [8].
As for `COc1ccc(CCNC(=O)Cc2csc(SCc3ccc(C)cc3)n2)cc1OC`, the IC50 was 4.01 µg/mL (≈ 9.07 µM) in data set [1]; > 13.3 µg/mL in data set [2]; > 13.3 µg/mL in data set [3]; > 13.3 µg/mL in data set [5]; > 13.3 µg/mL in data set [7]. In addition, the “% Inhibition” value stood at 100% in data set [4], 0% in data set [6] and 0% in data set [8].
For `O=C(Cn1c(=O)n(Cc2cccnc2)c(=O)c2ncccc21)c1ccc2c(c1)CCCC2`, the IC50 in data set [1] was 3.81 µg/mL (≈ 8.93 µM); in data set [2], 4.14 µg/mL (≈ 9.71 µM); in data set [3], > 12.8 µg/mL; in data set [5], > 12.8 µg/mL; in data set [7], 2.96 µg/mL (≈ 6.93 µM). In addition, the entries for the “% Inhibition” value in data set [4], in data set [6] and in data set [8] were 100%, 0% and 0%, respectively.
In the case of `COc1ccc(N2CCN(C(=O)c3csc(NC(=O)c4ccccc4)n3)CC2)cc1`, the IC50 in data set [1] was > 12.7 µg/mL; in data set [2], > 12.7 µg/mL; in data set [3] it was 6.56 µg/mL (≈ 15.5 µM); in data set [5], > 12.7 µg/mL; in data set [7], > 12.7 µg/mL. The “% Inhibition” value is recorded as 100% in data set [4], 0% in data set [6] and 0% in data set [8].
As to `CCN(CC)CCN(C(=O)Cc1ccc2c(c1)OCO2)c1nc2c(C)c(C)ccc2s1`, the IC50 is 9.51 µg/mL (≈ 21.6 µM) in data set [1]; 0.452 µg/mL (≈ 1.03 µM) in data set [2]; > 14.3 µg/mL in data set [3]; > 14.3 µg/mL in data set [5]; 8.03 µg/mL (≈ 18.3 µM) in data set [7]. The “% Inhibition” value in data set [4], in data set [6] and in data set [8] was 0% each time.
As for `Cc1cc(NC(=O)COc2ccc(Cl)cc2)n(-c2nc(C)c(C)c(=O)[nH]2)n1`, the IC50 was 0.359 µg/mL (≈ 0.926 µM) in data set [1]; 0.377 µg/mL (≈ 0.971 µM) in data set [2]; > 11.6 µg/mL in data set [3]; 0.338 µg/mL (≈ 0.872 µM) in data set [5]; 2.07 µg/mL (≈ 5.33 µM) in data set [7]. In addition, the entries for the “% Inhibition” value in data set [4], in data set [6] and in data set [8] were 50%, 0% and 0%, respectively.
Consider `Cc1cc(NC(=O)c2cccs2)n(-c2nc3c(c(=O)[nH]2)CCC3)n1`, for which the IC50 stood at 0.56 µg/mL (≈ 1.64 µM) in data set [1]; 3.2 µg/mL (≈ 9.37 µM) in data set [2]; 5.3 µg/mL (≈ 15.5 µM) in data set [3]; 2.03 µg/mL (≈ 5.94 µM) in data set [5]; 10.2 µg/mL (≈ 30 µM) in data set [7]. For the same compound, the “% Inhibition” value in data set [4], in data set [6] and in data set [8] was 0% each time.
With `CN1C(=O)C(C)(C)COc2ccc(NS(=O)(=O)c3ccccc3F)cc21`, the half-inhibitory concentration (IC50) in data set [1], in data set [2], in data set [3], in data set [5] and in data set [7] was > 11.4 µg/mL throughout. The “% Inhibition” value was found to be 100% in data set [4], 0% in data set [6] and 0% in data set [8].
`CN1CCN(C(CNC(=O)COc2ccccc2F)c2ccc3c(c2)CCN3C)CC1` (stereo unspecified): the IC50 is > 12.8 µg/mL in data set [1]; 4.14 µg/mL (≈ 9.71 µM) in data set [2]; 1.9 µg/mL (≈ 4.46 µM) in data set [3]; > 12.8 µg/mL in data set [5]; 3.56 µg/mL (≈ 8.35 µM) in data set [7]. The “% Inhibition” value in data set [4], in data set [6] and in data set [8] was 0% in each case.
Turning to `O=S(=O)(Nc1cccc(-c2nc3ccccc3s2)c1)c1ccc(Cl)s1`, the half-inhibitory concentration (IC50) in data set [1] was 4.01 µg/mL (≈ 9.85 µM); in data set [2] it was > 12.2 µg/mL; in data set [3] it was > 12.2 µg/mL; in data set [5], > 12.2 µg/mL; in data set [7] it was > 12.2 µg/mL. Besides, the “% Inhibition” value in data set [4] was determined as 100%; in data set [6], 0%; in data set [8] it was 0%.
Regarding `COc1ccc(CCC(=O)NCC(c2ccsc2)N2CCc3ccccc3C2)cc1` (stereo unspecified), the IC50 in data set [1] is 4.15 µg/mL (≈ 9.87 µM); in data set [2], 4.13 µg/mL (≈ 9.83 µM); in data set [3], > 12.6 µg/mL; in data set [5], > 12.6 µg/mL; in data set [7], 6.14 µg/mL (≈ 14.6 µM). For the same compound, the results for the “% Inhibition” value in data set [4], in data set [6] and in data set [8] were 100%, 0% and 0%, respectively.
